Measurements published in ChEMBL document CHEMBL2429759, “Anti-tumor activity evaluation of novel chrysin-organogermanium(IV) complex in MCF-7 cells” (Bioorg Med Chem Lett, 2013).
Calls of active or inactive are those of the source. The calls are words filed in the database; no cut-off is given here.

Legend:
[1] = test system: MCF-10A; assay: Growth inhibition of human MCF10A cells at 5 ug/ml by MTT assay; type: cell-based; settings: mcf-10a
[2] = test system: MCF-10A; assay: Antimigratory activity against human MCF10A cells at 10 ug/ml by wound-healing assay; type: ADME, cell-based
In short: (§1)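 Scratch wound-healing: monolayers wounded with a p200 pipette tip, kept with or without complex; images taken at 0 and 24 h; reference lines drawn equidistant.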

[3] = test system: MCF-10A; assay: Growth inhibition of human MCF10A cells at 10 ug/ml by MTT assay; type: cell-based; settings: mcf-10a
[4] = test system: MCF-10A; assay: Disruption of microfilament organization in human MCF10A cells at 10 ug/ml by immunofluorescence analysis relative to control; type: ADME, cell-based
[5] = test system: MCF-10A; assay: Growth inhibition of human MCF10A cells at 20 ug/ml by MTT assay; type: cell-based; settings: mcf-10a
[6] = test system: MCF-10A; assay: Growth inhibition of human MCF10A cells at 30 ug/ml by MTT assay; type: cell-based; settings: mcf-10a
[7] = test system: MCF-10A; assay: Disruption of cell integrity in human MCF10A cells at 10 ug/ml by immunofluorescence analysis relative to control; type: ADME, cell-based
[8] = test system: MCF7; assay: Induction of apoptosis in human MCF7 cells assessed as necrotic cells at 20 ug/ml after 24 hrs by annexin-V FITC/propidium iodide staining-based flow cytometry (reference value: 0.3%); type: functional, cell-based
In short: (§2)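 Apoptosis in MCF-7 after 24 h exposure to 5, 10 or 20 μg/mL complex; annexin-V-FITC/PI staining with flow cytometry. Quadrants: Q3 live, Q4 apoptotic, Q2 necrotic or late apoptotic.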

[9] = test system: MCF7; assay: Induction of apoptosis in human MCF7 cells assessed as disruption of mitochondrial membrane potential measured as mean fluorescence intensity at 20 ug/ml by rhodamine 123 staining-based flow cytometry (reference value: 3094 no unit); type: functional, cell-based
[10] = test system: MCF7; assay: Induction of apoptosis in human MCF7 cells assessed as intracellular ROS production measured as mean fluorescence intensity at 2.5 ug/ml using DCFH-DA staining-based flow cytometry (reference value: 101.50 no unit); type: functional, cell-based
[11] = test system: MCF7; assay: Cell cycle arrest in human MCF7 cells assessed as accumulation at G2/M phase at 10 ug/ml after 24 hrs by propidium iodide staining-based flow cytometry (reference value: 7.43 +/- 0.98%); type: functional
[12] = test system: HepG2; assay: Growth inhibition of human HepG2 cells at 20 ug/ml by MTT assay; type: functional
[13] = test system: MCF7; assay: Induction of apoptosis in human MCF7 cells assessed as viable cells at 10 ug/ml after 24 hrs by annexin-V FITC/propidium iodide staining-based flow cytometry (reference value: 98.1%); type: functional, cell-based; in short: as §2
[14] = test system: COLO 205; assay: Growth inhibition of human COLO205 cells at 30 ug/ml by MTT assay; type: functional
[15] = test system: HepG2; assay: Growth inhibition of human HepG2 cells by MTT assay; type: functional, cell-based
[16] = test system: HepG2; assay: Growth inhibition of human HepG2 cells at 10 ug/ml by MTT assay; type: functional
[17] = test system: MCF7; assay: Cell cycle arrest in human MCF7 cells assessed as accumulation at G2/M phase at 20 ug/ml after 24 hrs by propidium iodide staining-based flow cytometry (reference value: 7.43 +/- 0.98%); type: functional
[18] = test system: MCF7; assay: Induction of apoptosis in human MCF7 cells assessed as caspase 3 activation at 20 ug/ml by fluorometric analysis (reference value: 100%); type: functional, cell-based
In short: (§3)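 Caspase-3, -8 and -9 activities read fluorometrically in whole-cell extracts of treated MCF-7; mean ± standard deviation of three independent experiments.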

[19] = test system: MCF7; assay: Cell cycle arrest in human MCF7 cells assessed as accumulation at G2/M phase at 2.5 ug/ml after 24 hrs by propidium iodide staining-based flow cytometry (reference value: 7.43 +/- 0.98%); type: functional
[20] = test system: MCF7; assay: Growth inhibition of human MCF7 cells at 5 ug/ml by MTT assay; type: functional
[21] = test system: MCF7; assay: Disruption of cell integrity in human MCF7 cells at 10 ug/ml by immunofluorescence analysis; type: functional, cell-based
In short: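 MCF-7 cells treated with complex at various concentrations; α-tubulin stained with Tubulin-Tracker red and fibre network imaged by immunofluorescence microscopy.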

[22] = test system: MCF7; assay: Induction of apoptosis in human MCF7 cells assessed as disruption of mitochondrial membrane potential measured as mean fluorescence intensity at 10 ug/ml by rhodamine 123 staining-based flow cytometry (reference value: 3094 no unit); type: functional, cell-based
[23] = test system: COLO 205; assay: Growth inhibition of human COLO205 cells at 10 ug/ml by MTT assay; type: functional
[24] = test system: MCF7; assay: Induction of apoptosis in human MCF7 cells assessed as early apoptotic cells at 5 ug/ml after 24 hrs by annexin-V FITC/propidium iodide staining-based flow cytometry (reference value: 0.5%); type: functional, cell-based; in short: as §2
[25] = test system: MCF7; assay: Antimigratory activity against human MCF7 cells at 2.5 to 20 ug/ml after 24 hrs by wound-healing assay; type: functional, cell-based; in short: as §1
[26] = test system: MCF7; assay: Induction of apoptosis in human MCF7 cells assessed as intracellular ROS production measured as mean fluorescence intensity at 5 ug/ml using DCFH-DA staining-based flow cytometry (reference value: 101.50 no unit); type: functional, cell-based
[27] = test system: MCF7; assay: Growth inhibition of human MCF7 cells at 30 ug/ml by MTT assay; type: functional
[28] = test system: MCF7; assay: Induction of apoptosis in human MCF7 cells assessed as necrotic cells at 10 ug/ml after 24 hrs by annexin-V FITC/propidium iodide staining-based flow cytometry (reference value: 0.3%); type: functional, cell-based; in short: as §2
[29] = test system: MCF7; assay: Induction of apoptosis in human MCF7 cells assessed as late apoptotic cells at 5 ug/ml after 24 hrs by annexin-V FITC/propidium iodide staining-based flow cytometry (reference value: 1.0%); type: functional, cell-based; in short: as §2
[30] = test system: COLO 205; assay: Growth inhibition of human COLO205 cells by MTT assay; type: functional, cell-based
[31] = test system: MCF7; assay: Induction of apoptosis in human MCF7 cells assessed as intracellular ROS production measured as mean fluorescence intensity at 10 ug/ml using DCFH-DA staining-based flow cytometry (reference value: 101.50 no unit); type: functional, cell-based
[32] = test system: MCF7; assay: Induction of apoptosis in human MCF7 cells assessed as caspase 8 activation at 20 ug/ml by fluorometric analysis (reference value: 100%); type: functional, cell-based; in short: as §3
[33] = test system: MCF7; assay: Induction of apoptosis in human MCF7 cells assessed as caspase 9 activation at 20 ug/ml by fluorometric analysis (reference value: 100%); type: functional, cell-based; in short: as §3
[34] = test system: MCF7; assay: Induction of apoptosis in human MCF7 cells assessed as late apoptotic cells at 20 ug/ml after 24 hrs by annexin-V FITC/propidium iodide staining-based flow cytometry (reference value: 1.0%); type: functional, cell-based; in short: as §2
[35] = test system: COLO 205; assay: Growth inhibition of human COLO205 cells at 5 ug/ml by MTT assay; type: functional
[36] = test system: MCF7; assay: Induction of apoptosis in human MCF7 cells assessed as viable cells at 5 ug/ml after 24 hrs by annexin-V FITC/propidium iodide staining-based flow cytometry (reference value: 98.1%); type: functional, cell-based; in short: as §2
[37] = test system: MCF7; assay: Induction of apoptosis in human MCF7 cells assessed as gatheration of condensed chromatin at periphery of nuclear membrane at 10 ug/ml by DAPI staining-based immunofluorescence analysis relative to control; type: functional, cell-based
In short: (§4)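 Nuclear morphology of control and 10 μg/mL-treated MCF-7 cells visualised by DAPI staining under fluorescence microscopy.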

[38] = test system: MCF7; assay: Induction of apoptosis in human MCF7 cells assessed as early apoptotic cells at 20 ug/ml after 24 hrs by annexin-V FITC/propidium iodide staining-based flow cytometry (reference value: 0.5%); type: functional, cell-based; in short: as §2
[39] = test system: MCF7; assay: Induction of apoptosis in human MCF7 cells assessed as segmentation of nuclei at 10 ug/ml by DAPI staining-based immunofluorescence analysis relative to control; type: functional, cell-based; in short: as §4
[40] = test system: MCF7; assay: Growth inhibition of human MCF7 cells at 20 ug/ml by MTT assay; type: functional
[41] = test system: MCF7; assay: Induction of apoptosis in human MCF7 cells assessed as late apoptotic cells at 10 ug/ml after 24 hrs by annexin-V FITC/propidium iodide staining-based flow cytometry (reference value: 1.0%); type: functional, cell-based; in short: as §2
[42] = test system: HepG2; assay: Growth inhibition of human HepG2 cells at 5 ug/ml by MTT assay; type: functional
[43] = test system: MCF7; assay: Growth inhibition of human MCF7 cells by MTT assay; type: functional, cell-based
[44] = test system: MCF7; assay: Growth inhibition of human MCF7 cells at 10 ug/ml by MTT assay; type: functional
[45] = test system: MCF7; assay: Cell cycle arrest in human MCF7 cells assessed as accumulation at G2/M phase at 5 ug/ml after 24 hrs by propidium iodide staining-based flow cytometry (reference value: 7.43 +/- 0.98%); type: functional
[46] = test system: MCF7; assay: Induction of apoptosis in human MCF7 cells assessed as necrotic cells at 5 ug/ml after 24 hrs by annexin-V FITC/propidium iodide staining-based flow cytometry (reference value: 0.3%); type: functional, cell-based; in short: as §2
[47] = test system: HepG2; assay: Growth inhibition of human HepG2 cells at 30 ug/ml by MTT assay; type: functional
[48] = test system: MCF7; assay: Induction of apoptosis in human MCF7 cells assessed as viable cells at 20 ug/ml after 24 hrs by annexin-V FITC/propidium iodide staining-based flow cytometry (reference value: 98.1%); type: functional, cell-based; in short: as §2
[49] = test system: MCF7; assay: Disruption of cell morphology in human MCF7 cells assessed as decrease in tip-cell adhesion force at 10 ug/ml by atomic force microscopy relative to control; type: functional, cell-based
In short: (§5)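 AFM high-resolution topography and force measurements on control MCF-7 cells and cells treated with 10 μg/mL complex, assessing surface ultrastructure, rigidity and tip-cell adhesion force.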

[50] = test system: COLO 205; assay: Growth inhibition of human COLO205 cells at 20 ug/ml by MTT assay; type: functional
[51] = test system: MCF7; assay: Disruption of microfilament organization in human MCF7 cells at 10 ug/ml by immunofluorescence analysis; type: functional, cell-based
[52] = test system: MCF7; assay: Induction of apoptosis in human MCF7 cells assessed as early apoptotic cells at 10 ug/ml after 24 hrs by annexin-V FITC/propidium iodide staining-based flow cytometry (reference value: 0.5%); type: functional, cell-based; in short: as §2
[53] = test system: MCF7; assay: Disruption of cell morphology in human MCF7 cells assessed as deformed shrunk cell tails at 10 ug/ml by atomic force microscopy relative to control; type: functional, cell-based; in short: as §5
[54] = test system: MCF7; assay: Induction of apoptosis in human MCF7 cells assessed as disruption of mitochondrial membrane potential measured as mean fluorescence intensity at 5 ug/ml by rhodamine 123 staining-based flow cytometry (reference value: 3094 no unit); type: functional, cell-based

With “5-hydroxy-2-phenyl-7-(triphenylgermyloxy)-4H-chromen-4-one ethanol [listing 1 of 2 here]” the “growth inhibition (GI)” value [1] was 4.822%, the Activity [2] was “Toxic” and the “growth inhibition (GI)” value [3] was 12.3%. For the same substance, the Activity [4] was “Non-toxic”, the “growth inhibition (GI)” value [5] was 23.67% and the “growth inhibition (GI)” value [6] was 27.25%. For the same substance, the Activity [7] was “Non-toxic”.

For “5-hydroxy-2-phenyl-7-(triphenylgermyloxy)-4H-chromen-4-one ethanol [listing 2 of 2 here]”, the Activity [8] was 0.6%, the Flu intensity [9] was 1480 and the Flu intensity [10] was 87.1. The Activity [11] was 24.5%, the growth inhibition (GI) [12] was 31.1% and the Activity [13] was 88.1%. The growth inhibition (GI) [14] was 31.6%, the “growth inhibition (GI)” value [15] was “Dose-dependent effect” and the growth inhibition (GI) [16] was 20.3%. For the same substance, the Activity [17] was 30.9%, the Activity [18] was 214% and the Activity [19] was 8.73%. For the same substance, the growth inhibition (GI) [20] was 7.01%, the Activity [21] was “Active” and the Flu intensity [22] was 1370. For the same substance, the growth inhibition (GI) [23] was 12.1%, the Activity [24] was 1.5% and the Activity [25] was “Active”. For the same substance, the Flu intensity [26] was 107, the growth inhibition (GI) [27] was 42.1% and the Activity [28] was 0.7%. The Activity [29] was 3.2%, the “growth inhibition (GI)” value [30] was “Dose-dependent effect” and the Flu intensity [31] was 126. For the same substance, the Activity [32] was 181%, the Activity [33] was 286% and the Activity [34] was 5.4%. For the same substance, the growth inhibition (GI) [35] was 5.85%, the Activity [36] was 94.9% and the Activity [37] was “Active”. For the same substance, the Activity [38] was 19.5%, the Activity [39] was “Active” and the growth inhibition (GI) [40] was 31.3%. For the same substance, the Activity [41] was 6.2%, the growth inhibition (GI) [42] was 7.95% and the “growth inhibition (GI)” value [43] was “Dose-dependent effect”. It also gave a growth inhibition (GI) [44] of 19.2%, an Activity [45] of 15.8% and an Activity [46] of 0.5%. The growth inhibition (GI) [47] was 36.7%, the Activity [48] was 74.5% and the Activity [49] was “Active”. The growth inhibition (GI) [50] was 20.3%, the Activity [51] was “Active” and the Activity [52] was 5.1%. For the same substance, the Activity [53] was “Active” and the Flu intensity [54] was 1980.
